# Measured values gathered from unrelated publications.
# Lines come from different studies, so protocols differ.
# Target: Aurora kinase C (AURKC, Homo sapiens, UniProt Q9UQB9)
# Sequence (Q9UQB9 1-309, as in one of the studies): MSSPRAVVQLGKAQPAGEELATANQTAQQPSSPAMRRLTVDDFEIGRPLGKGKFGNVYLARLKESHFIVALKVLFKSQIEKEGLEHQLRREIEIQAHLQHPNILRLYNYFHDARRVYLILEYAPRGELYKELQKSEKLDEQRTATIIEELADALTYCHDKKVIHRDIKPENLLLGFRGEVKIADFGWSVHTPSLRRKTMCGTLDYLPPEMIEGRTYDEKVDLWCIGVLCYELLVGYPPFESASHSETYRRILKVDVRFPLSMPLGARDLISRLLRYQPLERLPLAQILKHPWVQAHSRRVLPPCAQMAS
Structure (SMILES),assay,setting,remaining binding [%]
O=C(O)[C@@H]1[C@@H](Cn2nnc3ccccc3c2=O)CC[C@H]1C(=O)c1ccc(OCCC2CCOCC2)cc1,"cell-free assay, competition with immobilised ligand",1 µM,100
CN(c1nccc(-c2cnn3ncccc23)n1)C1CC1,binding,1 µM,100
C[C@@H](c1ccc(-n2cnc3c(N)ncnc32)cc1)N1CCc2nn(C)c(Cc3ccccc3)c2C1=O,"binding, competition with immobilised ligand",0.1 µM,79
O=C(c1ccc(Nc2nccc(-c3cc4ccccc4s3)n2)cc1)N1CCC(N2CCCC2)CC1,"binding, competition with immobilised ligand",1 µM,30
CN(C)c1ncc(F)c(-c2cnn3ncccc23)n1,binding,1 µM,100
CS(=O)(=O)c1cc(C2(NC(=O)c3cncc4c3cnn4-c3ccc(F)cc3)CC2)ccn1,"cell-free assay, competition with immobilised ligand",1 µM,100
O=C(c1ccc(Nc2ncc(Cl)c(-c3cc4ccccc4s3)n2)cc1)N1CCC(N2CCCC2)CC1,"binding, competition with immobilised ligand",1 µM,1.8
O=C(Nc1c[nH]nc1C(=O)NC1CCNCC1)c1cc(F)cc(F)c1,"binding, competition with immobilised ligand",1 µM,84
Cc1cnc(Nc2ccc(C(=O)N3CCC(N4CCCC4)CC3)cc2)nc1-c1cc2ccccc2s1,"binding, competition with immobilised ligand",1 µM,4.3
COc1cnc(Nc2cccc(S(N)(=O)=O)c2)nc1N1CCN(c2ccccc2)C(=O)C1,"binding, competition with immobilised ligand",1 µM,97
COc1ccc2c(c1)O[C@H](c1ccc(OC)c(OC)c1)C[C@@H]2NC(=O)C1(c2ccc3c(c2)OC(F)(F)O3)CC1,"cell-free assay, competition with immobilised ligand",1 µM,100
COc1ccnn2ncc(-c3ccnc(N(C)C)n3)c12,binding,1 µM,100
FC(F)(F)Oc1cccc(-c2cnc3ccc(-c4ccncc4)nn23)c1,"cell-free assay, competition with immobilised ligand",5 µM,78
F[C@@H]1CCN(c2nccc(-c3cnn4ncccc34)n2)C1,binding,1 µM,100
COc1cccc(CNC(=O)c2nc3scc(COCc4ccc(C(=O)O)cc4)c3c(=O)[nH]2)c1,"cell-free assay, competition with immobilised ligand",1 µM,67.3
C=CC(=O)N1CCC(C(=O)NCC(=O)N2CCN(c3nc(-c4cnc(N)nc4C(F)F)nc(N4CCOCC4)n3)CC2)CC1,"binding, competition with immobilised ligand",1 µM,100
O=C(NC[C@@H]1[C@H]2CN(C(=O)OCc3cc(C(F)(F)F)cc(C(F)(F)F)c3)C[C@@H]12)c1ccc2[nH]nnc2c1,"cell-free assay, competition with immobilised ligand",1 µM,91
COc1cnc(Nc2cccc(S(N)(=O)=O)c2)nc1N1CCN(c2ccccc2)CC1,"binding, competition with immobilised ligand",1 µM,84
C[C@H]1CCN(c2nccc(-c3cnn4ncccc34)n2)C1,binding,1 µM,95
c1cncc(-c2cccc(Nc3nccc(NC4CCCCC4)n3)c2)c1,"binding, competition with immobilised ligand",10 µM,5.5
N[C@@H]1CCN(c2nccc(-c3cnn4ncccc34)n2)C1,binding,1 µM,100
CO[C@H]1CC[C@H](CNc2ccc(S(=O)(=O)NC(=O)c3ccc(N4CCN(CC5=C(c6ccc(Cl)cc6)CC(C)(C)CC5)CC4)cc3Oc3cnc4[nH]ccc4c3)cc2[N+](=O)[O-])CC1,"cell-free assay, competition with immobilised ligand",1 µM,87
